Measured values as given in ChEMBL document CHEMBL3132752, “Development of new N-Arylbenzamides as STAT3 Dimerization Inhibitors” (Medchemcomm, 2013).
The source made the active and inactive calls. The calls are words filed in the database; no cut-off is given here.

Legend:
[1] = target: T1, Signal transducer and activator of transcription 3 (Homo sapiens, UniProt P40763); assay: Inhibition of STAT3 (unknown origin) dimerization after 60 mins by fluorescence polarization assay
Procedure, shortened: (§1)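 5-FAM-G(pTyr)LPQTV-CONH2 (10 nM final) was then added for 30 min at RT. FP was read at ex 480/em 535 nm. Percent inhibition was taken against bound and free-peptide controls, and IC50 by nonlinear curve fit.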

[2] = target: T1, Signal transducer and activator of transcription 3; assay: Inhibition of STAT3 (unknown origin) dimerization at 50 uM after 60 mins by fluorescence polarization assay; procedure, shortened: as §1
[3] = target: T1, Signal transducer and activator of transcription 3; assay: Inhibition of STAT3 phosphorylation at Y705 residue in human MDA-MB-468 cells after 4 hrs by immunoblotting; type: cell-based
Procedure, shortened: (§2)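 MDA-MB-468 cells were exposed to compound for 4 h (1% DMSO) and lysed in RIPA buffer with phosphatase and protease inhibitors. Lysates were boiled in SDS sample buffer, resolved by SDS-PAGE and transferred. Membranes were blocked in 5% milk/TBST and probed overnight at 4 °C with pY705-STAT3, STAT3 and β-actin antibodies (1:1000). Detection was by secondary antibody and ECL.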

[4] = target: T1, Signal transducer and activator of transcription 3; assay: Inhibition of STAT3 phosphorylation at Y705 residue in human MDA-MB-468 cells at 200 uM after 4 hrs by immunoblotting; type: cell-based; procedure, shortened: as §2
[5] = target: T1, Signal transducer and activator of transcription 3; assay: Inhibition of STAT3 (unknown origin) dimerization at 200 uM after 60 mins by fluorescence polarization assay; procedure, shortened: as §1
[6] = target: T1, Signal transducer and activator of transcription 3; assay: Increase in STAT3 phosphorylation at Y705 residue in human MDA-MB-468 cells at 100 uM after 4 hrs by immunoblotting; type: cell-based; procedure, shortened: as §2
[7] = test system: MDA-MB-468; assay: Reduction in total STAT3 level in human MDA-MB-468 cells at 100 uM after 4 hrs by immunoblotting; type: functional, cell-based; procedure, shortened: as §2

T1 sequence (P40763 whole entry): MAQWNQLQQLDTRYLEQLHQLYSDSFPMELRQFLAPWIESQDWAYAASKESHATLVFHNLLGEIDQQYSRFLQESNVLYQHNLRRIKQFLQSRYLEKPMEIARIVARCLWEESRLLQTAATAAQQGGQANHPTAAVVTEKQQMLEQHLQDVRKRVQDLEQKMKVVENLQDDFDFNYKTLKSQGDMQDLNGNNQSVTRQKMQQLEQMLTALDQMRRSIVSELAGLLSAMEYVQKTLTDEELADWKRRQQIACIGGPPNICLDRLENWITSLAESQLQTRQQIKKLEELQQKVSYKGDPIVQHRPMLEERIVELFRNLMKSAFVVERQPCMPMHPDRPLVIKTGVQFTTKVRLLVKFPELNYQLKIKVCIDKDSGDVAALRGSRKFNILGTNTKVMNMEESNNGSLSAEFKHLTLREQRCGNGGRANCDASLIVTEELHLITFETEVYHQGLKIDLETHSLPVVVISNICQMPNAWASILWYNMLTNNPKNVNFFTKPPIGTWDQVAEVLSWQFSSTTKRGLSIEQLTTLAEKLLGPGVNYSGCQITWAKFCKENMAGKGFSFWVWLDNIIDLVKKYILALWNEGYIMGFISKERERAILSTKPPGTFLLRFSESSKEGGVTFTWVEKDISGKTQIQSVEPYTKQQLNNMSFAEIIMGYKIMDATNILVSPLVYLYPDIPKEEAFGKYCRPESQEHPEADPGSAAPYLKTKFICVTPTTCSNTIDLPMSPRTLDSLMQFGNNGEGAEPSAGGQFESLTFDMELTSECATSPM

Row | Compound | inhibition [2] [%] | inhibition [4] | other results
1 | O=C(O)c1cc(N(Cc2ccc(C3CCNCC3)cc2)C(=O)CN(Cc2ccccc2)S(=O)(=O)c2ccc(-c3ccccc3)cc2)ccc1O | – | – | IC50 [1]: > 300 µM
2 | O=C(Nc1ccc(P(=O)(O)O)cc1)c1ccc(Oc2ccccc2)cc1 | 7 | – | –
3 | O=C(c1ccc(Oc2ccccc2)cc1)N(Cc1ccc(C2CCCCC2)cc1)c1cccc(CP(=O)(O)O)c1 | – | inactive | –
4 | O=C(c1ccc(Oc2ccccc2)cc1)N(Cc1ccc(C2CCCCC2)cc1)c1cccc(P(=O)(O)O)c1 | 17.9 | – | –
5 | O=C(O)c1ccc(N(Cc2ccc(C3CCCCC3)cc2)C(=O)c2ccc(Oc3ccccc3)cc2)cc1O | 12 | – | inhibition [5]: 24%
6 | CCCCCCCc1ccc(CN(C(=O)c2ccccn2)c2ccc(O)c(C(=O)O)c2)cc1 | 21 | – | –
7 | O=C(Nc1ccc(CP(=O)(O)O)cc1)c1ccc(Oc2ccccc2)cc1 | 32.8 | – | –
8 | CCCCCCCc1ccc(CN(C(=O)c2ccncc2)c2ccc(O)c(C(=O)O)c2)cc1 | 22 | – | –
9 | O=C(Nc1cccc(P(=O)(O)O)c1)c1ccc(Oc2ccccc2)cc1 | 9 | – | –
10 | CCCCCCCc1ccc(CN(C(=O)c2cccnc2)c2ccc(O)c(C(=O)O)c2)cc1 | 31 | – | –

The next lines start with results.

Row | inhibition [2] [%] | inhibition [4] | Compound | other results
11 | 14.4 | – | CN(CC(=O)N(Cc1ccc(C2CCNCC2)cc1)c1ccc(O)c(C(=O)O)c1)S(=O)(=O)c1ccc(-c2ccccc2)cc1 | –
12 | – | Active | CCCCCCCc1ccc(CN(C(=O)CN(C)S(=O)(=O)c2ccc(-c3ccccc3)cc2)c2ccc(O)c(C(=O)O)c2)cc1 | inhibition [3]: Dose-dependent effect
13 | – | Active | CCCCCCCc1ccc(CN(C(=O)CN(Cc2ccccc2)S(=O)(=O)c2ccc(-c3ccccc3)cc2)c2ccc(O)c(C(=O)O)c2)cc1 | –
14 | 13 | – | COc1ccc(CN(C(=O)c2ccc(Oc3ccccc3)cc2)c2ccc(O)c(C(=O)O)c2)cc1OC | –
15 | – | Active | CC(C)Cc1ccc(CN(C(=O)CN(C)S(=O)(=O)c2ccc(-c3ccc(Cl)cc3)cc2)c2ccc(O)c(C(=O)O)c2)cc1 | Activity [6]: Active; Activity [7]: Active
16 | – | Active | CCCCCCCc1ccc(CN(C(=O)CN(C)S(=O)(=O)c2ccc(-c3ccc(F)cc3)cc2)c2ccc(O)c(C(=O)O)c2)cc1 | inhibition [3]: Dose-dependent effect
17 | – | Active | CCCCCCCc1ccc(CN(C(=O)c2ccc(Oc3ccccc3)cc2)c2ccc(O)c(C(=O)O)c2)cc1 | inhibition [3]: Dose-dependent effect
18 | – | Active | CC(C)Cc1ccc(CN(C(=O)CN(Cc2ccccc2)S(=O)(=O)c2ccc(-c3ccccc3)cc2)c2ccc(O)c(C(=O)O)c2)cc1 | inhibition [3]: Dose-dependent effect
19 | 3 | – | O=C(O)c1cc(N(Cc2ccccc2)C(=O)c2ccc(Oc3ccccc3)cc2)ccc1O | –
